Data set [1] in a line: Induction of nitric oxide release in phosphate buffer solution after 2 to 4 hrs by Griess method relative to control. The class given is physicochemical. The essentials: (§1)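 Test compound at 5.0 × 10^-2 mM in PBS pH 7.4 at 37 °C for 2 or 4 h. Nitrite formed from NO was quantified by the Griess reaction and expressed as % of a theoretical maximum of 2 mol NO/mol compound; mean of n = 3.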
(In general: Nitrite, measured by Griess reagent, commonly stands in for NO production.)

The nature of data set [2]: Induction of HNO release in phosphate buffer saline after 2 hrs by phosphine-trapping based LC-MS assay relative to control. Type of data set: physicochemical. The essentials:
(§2)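 Test compound (20 µM final) was incubated in PBS pH 7.4 containing 7.5% DMSO with a phosphine HNO trap (1 mM final) and 4-hydroxybenzophenone internal standard (5.05 µM), in a sealed vial at 37 °C for 2 h or 48 h. The reaction was quenched with H2O2, dried, and redissolved in methanol. HNO-derived amide was quantified by ESI-negative LC-MS against a standard curve. % is of a theoretical 1 mol HNO/mol, mean of triplicates.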

A short description of data set [3]: Induction of nitric oxide release in phosphate buffer solution after 2 hrs by Griess method relative to control. Type of data set: physicochemical. The essentials: as §1
Data set [4] can be described thus: Induction of nitric oxide release in phosphate buffer solution after 4 hrs by Griess method relative to control. Type of data set: physicochemical. An outline of the steps: as §1
Data set [5] in a line: Induction of HNO release in phosphate buffer saline after 48 hrs by phosphine-trapping based LC-MS assay relative to control. Type of data set: physicochemical. The essentials: as §2
A short description of data set [6]: Induction of nitric oxide release in phosphate buffer solution after 1.5 hrs by Griess method relative to control. The class given is physicochemical. The essentials:
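Test compound at 5.0×10^-2 mM was incubated in phosphate buffer pH 7.4 at 37 °C for 1.5 h. NO was estimated indirectly as nitrite by the Griess reaction. % nitrite is based on a theoretical maximum of 2 mol NO/mol compound, mean of n = 3.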

Data set [7] concerns Heart. The data set is described as follows: Ionotropic activity in C57BL/6 mouse heart assessed as rate of contraction at 100 uM after 20 mins by hemodynamic analysis (reference value: 4178 +/- 141 cmH2O/ms). Type of data set: functional. The essentials: (§3)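 Isolated C57BL/6 mouse hearts perfused retrogradely (Langendorff) at constant pressure (90 cm H2O) with 95% O2/5% CO2-aerated Krebs-Henseleit buffer at 37 °C. After 20 min stabilization, hearts were perfused with compound at 10 or 100 µM for 20 min. Measured: heart rate, rates of contraction and relaxation, LVDP and coronary flow. Comparison to baseline; mean ± SEM, n = 4.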

Data set [8] concerns Mus musculus. Nature of the data set: Effect on cardiac hemodynamic parameter in C57 black mouse assessed as heart rate at 13.7 to 60.345 umol/kg, po after 3 hrs (reference value: 448 +/- 72 bpm). Type of data set: functional.
For data set [9], the system named is Mus musculus. Nature of the data set: Antihypertensive activity in C57 black mouse assessed as systolic blood pressure at 13.7 to 60.345 umol/kg, po after 3 hrs (reference value: 118.3 +/- 6.1 mmHg). Type of data set: functional, Artery.
Data set [10] has as its system Heart. Nature of the data set: Ionotropic activity in C57BL/6 mouse heart assessed as rate of relaxation at 100 uM after 20 mins by hemodynamic analysis (reference value: -3318 +/- 161 cmH2O/ms). The class given is functional. An outline of the steps:
as §3

Data set [11] has as its system Mus musculus. The data set is described as follows: Antihypertensive activity in C57 black mouse assessed as diastolic blood pressure at 13.7 to 60.345 umol/kg, po after 1 hr (reference value: 85.5 +/- 12.6 mmHg). The class given is functional, Artery.
Data set [12] has as its system Mus musculus. Nature of the data set: Antihypertensive activity in C57 black mouse assessed as mean blood pressure at 13.7 to 60.345 umol/kg, po after 1 hr (reference value: 106 +/- 11 mmHg). Type of data set: functional.
The subject of data set [13] is Mus musculus. Nature of the data set: Antihypertensive activity in C57 black mouse assessed as diastolic blood pressure at 13.7 to 60.345 umol/kg, po after 6 hrs (reference value: 85.3 +/- 11.5 mmHg). The class given is functional, Artery.
Data set [14] relates to Mus musculus. The data set is described as follows: Antihypertensive activity in C57 black mouse assessed as systolic blood pressure at 13.7 to 60.345 umol/kg, po after 1 hr (reference value: 126.5 +/- 9.4 mmHg). The class given is functional, Artery.
The test system of data set [15] is Heart. Nature of the data set: Ionotropic activity in C57BL/6 mouse heart assessed as increase in rate of contraction at 10 uM after 20 mins by hemodynamic analysis relative to control. The class given is functional. An outline of the steps:
as §3

In data set [16] the test system is Mus musculus. Nature of the data set: Antihypertensive activity in C57 black mouse assessed as mean blood pressure at 13.7 to 60.345 umol/kg, po after 3 hrs (reference value: 97.5 +/- 8.7 mmHg). Type of data set: functional.
The test system of data set [17] is Mus musculus. Nature of the data set: Effect on cardiac hemodynamic parameter in C57 black mouse assessed as heart rate at 13.7 to 60.345 umol/kg, po after 1 hr (reference value: 449 +/- 40 bpm). The class given is functional.
Data set [18] has as its system Mus musculus. Nature of the data set: Antihypertensive activity in C57 black mouse assessed as mean blood pressure at 13.7 to 60.345 umol/kg, po after 6 hrs (reference value: 105.7 +/- 9.3 mmHg). The class given is functional.
Data set [19] relates to Heart. The data set is described as follows: Ionotropic activity in C57BL/6 mouse heart assessed as increase in coronary flow rate at 10 uM after 20 mins by hemodynamic analysis relative to control. The class given is functional. An outline of the steps: as §3
In data set [20] the test system is Heart. Nature of the data set: Positive ionotropic activity in C57BL/6 mouse heart assessed as left ventricular developing pressure at 100 uM after 20 mins by hemodynamic analysis (reference value: 169 +/- 2 cmH2O). Type of data set: functional. The essentials:
as §3

The subject of data set [21] is Mus musculus. The data set is described as follows: Antihypertensive activity in C57 black mouse assessed as diastolic blood pressure at 13.7 to 60.345 umol/kg, po after 3 hrs (reference value: 77.2 +/- 11.3 mmHg). Type of data set: functional, Artery.
The subject of data set [22] is Mus musculus. Nature of the data set: Antihypertensive activity in C57 black mouse assessed as systolic blood pressure at 13.7 to 60.345 umol/kg, po after 6 hrs (reference value: 126.2 +/- 7.2 mmHg). The class given is functional, Artery.
Data set [23] can be described thus: Ratio of IPA/No half life to compound half life in phosphate buffered saline at pH 7.4. The class given is physicochemical. The settings on record: buffer.
Data set [24] deals with Heart. Nature of the data set: Ionotropic activity in C57BL/6 mouse heart assessed as increase in rate of relaxation at 10 uM after 20 mins by hemodynamic analysis relative to control. Set-up: scale not given: the % may be the effect or the level left. Type of data set: functional. An outline of the steps:
as §3

Data set [25] has as its system Heart. The data set is described as follows: Ionotropic activity in C57BL/6 mouse heart assessed as decrease in heart rate at 10 uM after 20 mins by hemodynamic analysis relative to control. The class given is functional. Set-up: scale not given: the % may be the effect or the level left. The essentials: as §3
Data set [26] concerns Heart. The data set is described as follows: Ionotropic activity in C57BL/6 mouse heart assessed as heart rate at 100 uM after 20 mins by hemodynamic analysis (reference value: 342 +/- 11 bpm). The class given is functional. The essentials:
as §3

The subject of data set [27] is Heart. Nature of the data set: Ionotropic activity in C57BL/6 mouse heart assessed as coronary flow rate at 100 uM after 20 mins by hemodynamic analysis (reference value: 2.62 +/- 0.1 ml/min). Type of data set: functional. An outline of the steps:
as §3

Data set [28] in a line: Half life of the compound in phosphate buffered saline at 300 uM after 24 hrs at pH 7.4 by diazeniumdiolate chromophore-based UV-Vis spectrophotometric analysis. Type of data set: physicochemical. The essentials:
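Compound at 300 µM final (added from 6 mM DMSO stock; 5% DMSO final) in pH 7.4 phosphate buffer, stirred at 37 °C for 0-24 h. Spectra scanned at 200-400 nm over time. Decay of the diazeniumdiolate absorbance at 259 nm was fitted as first order by linear regression of ln(At − A∞) versus time, and t1/2 = ln2/k.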

The test system of data set [29] is Heart. The data set is described as follows: Positive ionotropic activity in C57BL/6 mouse heart assessed as increase in left ventricular developing pressure at 10 uM after 20 mins by hemodynamic analysis relative to control. Type of data set: functional. An outline of the steps:
as §3

In data set [30] the test system is Mus musculus. The data set is described as follows: Effect on cardiac hemodynamic parameter in C57 black mouse assessed as heart rate at 13.7 to 60.345 umol/kg, po after 3 hrs (reference value: 439 +/- 73 bpm). Type of data set: functional.
Data set [31] is described as follows: Induction of HNO release in phosphate buffer saline after 2 to 4 hrs by phosphine-trapping based LC-MS assay relative to control. Type of data set: physicochemical. An outline of the steps:
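HNO trapping assay. Test compound at 20 µM with phosphine trap at 1 mM and 4-hydroxybenzophenone internal standard at 5.05 µM, in PBS pH 7.4 containing 7.5% DMSO, sealed, 37 °C. Quenched with H2O2, then dried and redissolved in methanol. HNO-derived amide quantified by ESI-negative LC-MS against a standard curve (0.2-10 µg/mL). Result is % of 1 mol HNO/mol compound; mean of triplicates.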

In [1], `CN(N=O)c1ccc(C#N)cc1` came in with an Activity of 100%.

Take `[Na+].[Na+].[O-][N+]([O-])=NO` [ANGELI'S SALT]: the Activity in [2] was 85.9%; in data set [3] it was 21.3%; in data set [4], 20.8%; in [5] it was 85.7%.

On to `CC(C)N[N+]([O-])=N[O-].[Na+]`, for which the Activity in data set [6] is reported as 62%; in data set [2], 5.4%; in data set [5], 5.1%.

Broadly, the half-life is the time in which the quantity being followed falls by half. As for `[Na+].[O-]/N=[N+](/[O-])N1C2CCC1c1ccccc12`, the Activity in data set [7] is on record as 5547 cmH2O/ms; in [8], 554 bpm; in data set [9], 106.5 mmHg; in [10], -3945 cmH2O/ms; in data set [11], 70.6 mmHg; in data set [12], 82.3 mmHg. Moreover, the Activity in data set [13] turned out to be 87.2 mmHg; in data set [14], 105.5 mmHg; in data set [15] it was 30%; in data set [2], 22.3%; in data set [16] it was 85.8 mmHg; in data set [17], 605 bpm. Further, the Activity came out at 19% in data set [3]; 101.1 mmHg in data set [18]; 53% in data set [19]; 213 cmH2O in data set [20]; 21.5% in data set [4]; 75.4 mmHg in data set [21]. Further, the Activity in [22] worked out at 128.9 mmHg; in data set [5] it was 20.2%; in data set [24], 9%; in [25], 22%; in data set [26], 307 bpm; in data set [27], 3.92 mL/min. Also, the Activity came to 24% in data set [29] and 466 bpm in data set [30]. Further, the Ratio in data set [23] is listed as 7.7. In data set [28], the half-life at 300 µM amounted to 17.8 min.

In the case of `CN(c1ccc(C#N)cc1)N(O)N=O`, the Activity in data set [31] is listed as 100%. In [28], this compound returned a half-life at 300 µM of 11 min.

These data come from ChEMBL document CHEMBL2375329, “A diazen-1-ium-1,2-diolate analog of 7-azabenzobicyclo[2.2.1]heptane: synthesis, nitric oxide and nitroxyl release, in vitro hemodynamic, and anti-hypertensive studies” (Bioorg Med Chem Lett, 2013).
